Laboratory results from ChEMBL document CHEMBL1629653, “CMY-31 and CMY-36 cephalosporinases encoded by ColE1-like plasmids” (Antimicrob Agents Chemother, 2009).

Tests used:
[1] = substrate: CC1(C)S[C@@H]2[C@H](NC(=O)Cc3ccccc3)C(=O)N2[C@H]1C(=O)O; details: Salmonella enterica subsp. enterica serovar Newport; AM17274
[2] = substrate: O=C(Cc1cccs1)N[C@@H]1C(=O)N2C(C(=O)O)=C(/C=C/c3ccc([N+](=O)[O-])cc3[N+](=O)[O-])CS[C@H]12; details: Salmonella enterica subsp. enterica serovar Newport; AM17274
[3] = substrate: O=C(Cc1cccs1)N[C@@H]1C(=O)N2C(C(=O)[O-])=C(C[n+]3ccccc3)CS[C@H]12; details: Salmonella enterica subsp. enterica serovar Newport; AM17274
[4] = substrate: CO/N=C(\C(=O)N[C@@H]1C(=O)N2C(C(=O)O)=C(COC(C)=O)CS[C@H]12)c1csc(N)n1; details: Salmonella enterica subsp. enterica serovar Newport; AM17274
[5] = substrate: CC1(C)S[C@@H]2[C@H](NC(=O)Cc3ccccc3)C(=O)N2[C@H]1C(=O)O; details: Salmonella enterica subsp. enterica serovar Newport; AM17274; remark: listed apart in the source
[6] = substrate: O=C(Cc1cccs1)N[C@@H]1C(=O)N2C(C(=O)O)=C(/C=C/c3ccc([N+](=O)[O-])cc3[N+](=O)[O-])CS[C@H]12; details: Salmonella enterica subsp. enterica serovar Newport; AM17274; remark: listed apart in the source
[7] = substrate: O=C(Cc1cccs1)N[C@@H]1C(=O)N2C(C(=O)[O-])=C(C[n+]3ccccc3)CS[C@H]12; details: Salmonella enterica subsp. enterica serovar Newport; AM17274; remark: listed apart in the source
[8] = substrate: CO/N=C(\C(=O)N[C@@H]1C(=O)N2C(C(=O)O)=C(COC(C)=O)CS[C@H]12)c1csc(N)n1; experiment: (§1) Activity of Klebsiella pneumoniae HP205 cephalosporinase CMY-36 by spectrophotometry
Procedure, shortened: (§2)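 CMY β-lactamases purified from sonicated, ultracentrifuge-clarified extracts of E. coli DH5α clones (pB-cmy36, pB-cmy2) by Q- then S-Sepharose ion exchange (>90% pure by SDS-PAGE); steady-state hydrolysis kinetics measured spectrophotometrically, CMY-2 run in parallel.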

[9] = substrate: CC1(C)S[C@@H]2[C@H](NC(=O)Cc3ccccc3)C(=O)N2[C@H]1C(=O)O; experiment: as §1
Procedure, shortened: as §2

[10] = substrate: O=C(Cc1cccs1)N[C@@H]1C(=O)N2C(C(=O)O)=C(/C=C/c3ccc([N+](=O)[O-])cc3[N+](=O)[O-])CS[C@H]12; experiment: as §1
Procedure, shortened: as §2

[11] = substrate: O=C(Cc1cccs1)N[C@@H]1C(=O)N2C(C(=O)[O-])=C(C[n+]3ccccc3)CS[C@H]12; experiment: as §1
Procedure, shortened: as §2

[12] = substrate: CC1(C)S[C@@H]2[C@H](NC(=O)Cc3ccccc3)C(=O)N2[C@H]1C(=O)O; experiment: (§3) Ratio of Kcat to Km for Klebsiella pneumoniae cephalosporinase CMY-36 by spectrophotometry
Procedure, shortened: as §2

[13] = substrate: O=C(Cc1cccs1)N[C@@H]1C(=O)N2C(C(=O)O)=C(/C=C/c3ccc([N+](=O)[O-])cc3[N+](=O)[O-])CS[C@H]12; experiment: as §3
Procedure, shortened: as §2

[14] = substrate: O=C(Cc1cccs1)N[C@@H]1C(=O)N2C(C(=O)[O-])=C(C[n+]3ccccc3)CS[C@H]12; experiment: as §3
Procedure, shortened: as §2

B1: Efflux transporter (Salmonella newport), Q3S5C3 (protein)
chain: MSWIVLLIAGLLEVVWAIGLKYTHGFTRLTPSIITIAAMIVSIAMLSWAMRTLPVGTAYAVWTGIGAVGAAITGILLLGESASPARLLSLGLIVAGIIGLKLSTH
kcat/Km [1]: 2.57e+07 M⁻¹ s⁻¹
kcat/Km [2]: 9.6e+07 M⁻¹ s⁻¹
kcat/Km [3]: 2.1e+06 M⁻¹ s⁻¹
kcat [4]: < 0.01 s⁻¹
Km [5]: 0.3 µM
kcat [5]: 7.7 s⁻¹
Km [6]: 10 µM
kcat [6]: 960 s⁻¹
kcat [7]: 310 s⁻¹

B2: Class C beta-lactamase CMY-36 (Klebsiella pneumoniae), Q48435 (protein)
chain: MMKKSLCCALLLTASFSTFAAAKTEQQIADIVNRTITPLMQEQAIPGMAVAVIYQGKPYYFTWGKADIANNHPVTQQTLFELGSVSKTFNGVLGGDCIARGEIKLSDPVTKYWPELTGKQWQGIRLLHLATYTAGGLPLQIPDDVRDKAALLHFYQNWQPQWTPGAKRLYANSSIGLFGALAVKPSGMSYEEAMTRRVLQPLKLAHTWITVPENEQKDYAWGYREGKPVHVSPGQLDAEAYGVKSSVIDMARWVQANMDASHVQEKTLQQGIALAQSRYWRIGDMYQGLGWEMLNWPLKADSIINGSDSKVALAALPAVEVNPPAPAVKASWVHKTGSTGGFGSYVAFVPEKNLGIVMLANKSYPNPVRVEAAWRILEKLQ
kcat [8]: < 0.01 s⁻¹
Km [9]: 0.3 µM
kcat [9]: 9.1 s⁻¹
Km [10]: 7.3 µM
kcat [10]: 910 s⁻¹
Km [11]: 150 µM
kcat [11]: 360 s⁻¹
kcat/Km [12]: 3.03e+07 M⁻¹ s⁻¹
kcat/Km [13]: 1.25e+08 M⁻¹ s⁻¹
kcat/Km [14]: 2.4e+06 M⁻¹ s⁻¹
